Assay results reported in ChEMBL document CHEMBL4138107, “The discovery of novel, potent ERR-alpha inverse agonists for the treatment of triple negative breast cancer” (Eur J Med Chem, 2017).
Blank lines part the entries; values can stand above or below the compound they belong to. Active and inactive are the calls of the source. The calls are words filed in the database; no cut-off is given here.

Assays:
[1] = test system: MDA-MB-231; assay: Antitumor activity against human MDA-MB-231 cells xenografted in BALB/c nude mouse assessed as tumor size at 30 mg/kg administered every other day for 28 days measured after 30 days relative to control; format: functional
Method in brief: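 MDA-MB-231 cells suspended in PBS injected subcutaneously into the right flank of 6-week-old BALB/c nude mice. Once tumors averaged >100 mm³, mice were randomized into groups of 10 and given vehicle, test compound or cyclophosphamide 30 mg/kg, dosed every other day. Mice were weighed 3 times weekly. Tumor volume = length × width² × 0.5 and was compared with the vehicle group.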

[2] = molecular target: T1, Steroid hormone receptor ERR1 (Homo sapiens, UniProt P11474); assay: Inverse agonist activity at GAL4-DNA binding domain-fused human ERRalpha ligand binding domain expressed in HEK293 cells assessed as inhibition of transcriptional activity after 48 hrs by luciferase reporter gene assay; format: cell-based
T1 sequence (P11474 whole entry): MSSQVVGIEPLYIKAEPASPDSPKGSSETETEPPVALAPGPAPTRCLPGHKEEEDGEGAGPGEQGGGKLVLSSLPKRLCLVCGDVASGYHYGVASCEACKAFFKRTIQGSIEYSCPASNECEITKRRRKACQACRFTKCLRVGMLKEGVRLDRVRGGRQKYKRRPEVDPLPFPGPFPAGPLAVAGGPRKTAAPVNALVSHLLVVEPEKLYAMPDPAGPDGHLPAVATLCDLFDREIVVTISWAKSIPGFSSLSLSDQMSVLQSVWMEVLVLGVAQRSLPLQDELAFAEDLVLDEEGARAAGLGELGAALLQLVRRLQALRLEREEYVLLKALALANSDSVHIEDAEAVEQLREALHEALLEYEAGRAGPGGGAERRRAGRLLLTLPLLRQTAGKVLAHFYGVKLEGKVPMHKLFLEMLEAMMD
Method in brief: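 HEK293 cells at 1×10⁵/well in DMEM with 10% FBS, transfected at 70-80% confluency. Per well: 20 ng GAL4-DBD-ERRα-LBD, 20 ng UAS-Luc reporter and 5 ng pRL-TK control. After 6 h at 37°C, vehicle (0.05% DMSO) or compound added for 48 h. Dual-luciferase read-out.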

[3] = test system: MDA-MB-231; assay: Antiproliferative activity against ER deficient human MDA-MB-231 cells after 48 hrs by CCK-8 assay; format: functional, cell-based; conditions: MDA-MB-231, 48 h
Method in brief: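 Cells seeded in 96-well plates and cultured overnight, then exposed to a range of compound concentrations for 48 h. CCK-8 reagent added and incubated 2 h at 37°C. Read-out is optical density at 450 nm. MDA-MB-231 maintained in L-15 with 10% FBS, L-glutamine, sodium pyruvate, pen/strep at 37°C, 5% CO2.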

[4] = test system: MDA-MB-435; assay: Antiproliferative activity against ER deficient human MDA-MB-435 cells after 48 hrs by CCK-8 assay; format: functional, cell-based; conditions: MDA-MB-435, 48 h
[5] = test system: T47D; assay: Antiproliferative activity against human T47D cells harboring ER after 48 hrs by CCK-8 assay; format: functional, cell-based
[6] = test system: MCF7; assay: Antiproliferative activity against human MCF7 cells harboring ER after 48 hrs by CCK-8 assay; format: functional, cell-based; conditions: MCF7, 48 h
[7] = test system: HeLa; assay: Antiproliferative activity against human HeLa cells after 48 hrs by CCK-8 assay; format: functional, cell-based
[8] = test system: PC-3; assay: Antiproliferative activity against human PC3 cells after 48 hrs by CCK-8 assay; format: functional, cell-based; conditions: PC-3, 48 h
[9] = test system: LNCaP; assay: Antiproliferative activity against human LNCAP cells after 48 hrs by CCK-8 assay; format: functional, cell-based
[10] = test system: A549; assay: Antiproliferative activity against human A549 cells after 48 hrs by CCK-8 assay; format: functional, cell-based; conditions: A549, 48 h
[11] = test system: MDA-MB-231; assay: Inhibition of cell migration in human MDA-MB-231 cells […] by crystal violet staining-based transwell assay; format: functional
[12] = test system: MDA-MB-231; assay: Induction of ROS generation in human MDA-MB-231 cells after 24 hrs by DCFH-DA staining based fluorescence assay; format: functional, cell-based
Method in brief: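 MDA-MB-231 cells in 96-well plates pretreated with 1-30 µmol/l compound for 24 h at 37 °C. Then loaded with DCFH-DA (10 µmol/l) for 30 min. Fluorescence read at ex 488/em 535 nm on a plate reader and expressed relative to untreated cells. Mean ± SEM, n=4.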

[13] = molecular target: T2, Steroid hormone receptor ERR1 (Homo sapiens) (UniProt P11474); assay: Inverse agonist activity at ERRalpha in human MDA-MB-231 cells assessed as down regulation of PGC-1alpha mRNA expression at 5 to 10 uM after 48 hrs by qRT-PCR analysis; format: cell-based
T2 sequence (whole entry): T1 sequence (P11474 whole entry)
Method in brief: (§1)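 MDA-MB-231 cells in 6-well plates at […]. Exposed to vehicle (DMSO) or compound for 48 h, then mRNA of ERRα target genes (PGC-1α, PDK4, osteopontin/SPP1, pS2/TFF1) quantified by real-time RT-PCR. Mean ± S.E.M. of three independent experiments.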

[14] = molecular target: T2, Steroid hormone receptor ERR1 (Homo sapiens); assay: Inverse agonist activity at ERRalpha in human MDA-MB-231 cells assessed as down regulation of PDK4 mRNA expression at 5 to 10 uM after 48 hrs by qRT-PCR analysis; format: cell-based; method in brief: as §1
[15] = molecular target: T2, Steroid hormone receptor ERR1 (Homo sapiens); assay: Inverse agonist activity at ERRalpha in human MDA-MB-231 cells assessed as down regulation of osteopontin mRNA expression at 5 to 10 uM after 48 hrs by qRT-PCR analysis; format: cell-based; method in brief: as §1
[16] = molecular target: T2, Steroid hormone receptor ERR1 (Homo sapiens); assay: Inverse agonist activity at ERRalpha in human MDA-MB-231 cells assessed as down regulation of pS2 mRNA expression at 5 to 10 uM after 48 hrs by qRT-PCR analysis; format: cell-based; method in brief: as §1
[17] = molecular target: T2, Steroid hormone receptor ERR1 (Homo sapiens); assay: (§2) Inhibition of fluorescein-labeled PGC-1alpha binding to GAL4-DNA binding domain-fused human ERRalpha ligand binding domain expressed in HEK293 cells in presence of terbium chelate by TR-FRET assay; format: cell-based
[18] = molecular target: T1, Steroid hormone receptor ERR1; assay: as §2; format: cell-based
[19] = test system: MDA-MB-231; assay: Antitumor activity against human MDA-MB-231 cells xenografted in BALB/c nude mouse assessed as tumor volume at 30 mg/kg administered every other day for 28 days and measured after 30 days (reference value: 1500 mm3); format: functional
[20] = test system: MDA-MB-231; assay: Effect on steady state ERRalpha mRNA expression in human MDA-MB-231 cells at 5 to 10 uM after 48 hrs by qRT-PCR analysis; format: ADME, cell-based; conditions: mda-mb-231, 48 h
[21] = test system: MDA-MB-231; assay: Antitumor activity against human MDA-MB-231 cells xenografted in BALB/c nude mouse assessed as reduction in tumor growth at 30 to 100 mg/kg administered every other day […]; format: functional, organism-based
[22] = test system: MDA-MB-231; assay: Cell migration rate in human MDA-MB-231 cells at 5 uM after 48 hrs by crystal violet staining-based transwell assay relative to control; conditions: MDA-MB-231, 48 h
[23] = test system: MDA-MB-231; assay: Cell migration rate in human MDA-MB-231 cells at 10 uM after 48 hrs by crystal violet staining-based transwell assay relative to control; conditions: MDA-MB-231, 48 h
[24] = test system: MDA-MB-231; assay: Cell migration rate in human MDA-MB-231 cells at 20 uM after 48 hrs by crystal violet staining-based transwell assay relative to control; conditions: MDA-MB-231, 48 h
[25] = test system: MDA-MB-231; assay: Induction of apoptosis in human in human MDA-MB-231 cells at 10 uM after 48 hrs by Annexin V-FITC staining based fluorescence microscopic analysis

Compound: O=P1(N(CCCl)CCCl)NCCCO1 (centres undefined) [CYCLOPHOSPHAMIDE ANHYDROUS]
Activity [1]: 50.1%

IC50 [2]: 4.06 µM
Compound: CCOc1cc(NS(C)(=O)=O)c(OCC)cc1CNC(=O)Nc1ccc(OCc2ccccc2)c(C(=O)OC)c1

IC50 [2]: 4.23 µM
Compound: CCOc1cc(NS(C)(=O)=O)c(OCC)cc1CNC(=O)Nc1ccc(OCC)c(C(=O)Nc2cccc(OC)c2)c1

IC50 [2]: 3.72 µM
Compound: CCOc1cc(NS(C)(=O)=O)c(OCC)cc1CNC(=O)Nc1ccc(OCC)c(C(=O)Nc2ccccc2)c1

IC50 [2]: 3.81 µM
Compound: CCOc1cc(NS(C)(=O)=O)c(OCC)cc1CNC(=O)Nc1ccc(OCC)c(C(=O)NCc2ccccc2)c1

IC50 [2]: 3.43 µM
Compound: CCCCOc1ccc(NC(=O)NCc2cc(OCC)c(NS(C)(=O)=O)cc2OCC)cc1C(=O)OC

IC50 [2]: 1.9 µM
IC50 [3]: 1.46 µM
IC50 [4]: 2.53 µM
IC50 [5]: 8.31 µM
IC50 [6]: 14.1 µM
IC50 [7]: 6.25 µM
IC50 [8]: 5.01 µM
IC50 [9]: 11.4 µM
IC50 [10]: 4.84 µM
Activity [13]: Active
Activity [14]: Active
Activity [15]: Active
Activity [16]: Active
inhibition [17]: Dose-dependent effect
IC50 [18]: 0.61 µM
Compound: CCOc1cc(NS(C)(=O)=O)c(OCC)cc1CNC(=O)Nc1ccc(OCC)c(C(=O)NCc2ccc(OC)cc2)c1
inhibition [11]: Dose-dependent effect
Activity [12]: Active
Activity [1]: 40.9%
Activity [19]: 720 mm3
Activity [20]: Non-Toxic
TGI [21]: Active
migration rate % at 5 µM [22]: 53.2%
migration rate % at 10 µM [23]: 39.3%
migration rate % at 20 µM [24]: 17.8%
Activity [25]: Active

IC50 [2]: 3.04 µM
Compound: CCOc1cc(NS(C)(=O)=O)c(OCC)cc1CNC(=O)Nc1ccc(OCC)c(C(=O)Nc2ccc(C)cc2)c1

IC50 [2]: 3.48 µM
Compound: CCOc1cc(NS(C)(=O)=O)c(OCC)cc1CNC(=O)Nc1ccc(OCC)c(C(=O)NC(C)C)c1

IC50 [2]: 21.1 µM
Compound: CCOc1cc(NS(C)(=O)=O)c(OCC)cc1CNC(=O)Nc1ccccc1
